Measured values reported in ChEMBL document CHEMBL3588823, “Design, synthesis and biological evaluation of novel 5-oxo-2-thioxoimidazolidine derivatives as potent androgen receptor antagonists” (Eur J Med Chem, 2015).

Key:
LNCaP = test: Antiproliferative activity against human LNCAP cells after 3 days; type: functional, cell-based
In short: (§1)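 LNCaP cells seeded at 10,000 per well in RPMI 1640 with 10% charcoal-stripped serum and 1% AAS, then held 3 days at 37 °C. Medium was then replaced with serial compound dilutions, either without DHT (agonism mode) or with DHT (antagonism mode).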

Androgen receptor [1] = biological target: T1, Androgen receptor (Homo sapiens, UniProt P10275); test: Antagonist activity at androgen receptor (unknown origin)
T1 sequence (P10275 whole entry): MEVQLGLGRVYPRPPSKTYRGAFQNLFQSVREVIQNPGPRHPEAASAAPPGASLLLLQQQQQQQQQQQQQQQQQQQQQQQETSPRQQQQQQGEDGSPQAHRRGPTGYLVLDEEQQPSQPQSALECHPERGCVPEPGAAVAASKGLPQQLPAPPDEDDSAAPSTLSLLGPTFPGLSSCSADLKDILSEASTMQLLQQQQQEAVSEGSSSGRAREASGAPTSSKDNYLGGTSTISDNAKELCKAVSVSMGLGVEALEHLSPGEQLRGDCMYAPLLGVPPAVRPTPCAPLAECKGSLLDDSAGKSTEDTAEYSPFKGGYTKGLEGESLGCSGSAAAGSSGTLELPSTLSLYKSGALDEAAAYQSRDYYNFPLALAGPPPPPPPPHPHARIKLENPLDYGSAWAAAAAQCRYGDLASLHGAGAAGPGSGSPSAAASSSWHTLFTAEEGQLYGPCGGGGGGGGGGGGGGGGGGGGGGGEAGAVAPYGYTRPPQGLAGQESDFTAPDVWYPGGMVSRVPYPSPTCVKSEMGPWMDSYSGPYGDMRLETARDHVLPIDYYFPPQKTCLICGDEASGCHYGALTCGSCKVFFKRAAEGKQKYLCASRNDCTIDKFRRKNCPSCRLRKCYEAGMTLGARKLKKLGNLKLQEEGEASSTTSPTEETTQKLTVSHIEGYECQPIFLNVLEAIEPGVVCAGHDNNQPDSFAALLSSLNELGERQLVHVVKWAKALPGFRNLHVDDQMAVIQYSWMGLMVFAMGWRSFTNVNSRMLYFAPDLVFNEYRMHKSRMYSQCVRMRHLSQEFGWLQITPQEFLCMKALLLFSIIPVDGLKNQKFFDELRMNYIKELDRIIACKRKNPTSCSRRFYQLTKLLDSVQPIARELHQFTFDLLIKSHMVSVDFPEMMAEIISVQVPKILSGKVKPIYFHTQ

Androgen receptor [2] = biological target: T1, Androgen receptor; test: Partial agonist activity at androgen receptor (unknown origin); in short: as §1
[3] = AUC (0 to time) in rat at 5 mg/kg, po; type: ADME, organism-based; conditions: in vivo
In short: (§2)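 Rats (n = 3) received a single 5 mg/kg oral dose in 0.5% HPMC. EDTA blood samples were taken at 15 and 30 min and at 1, 2, 4, 8 and 24 h. Plasma was obtained by centrifugation, mixed with acetonitrile:H2O (1:1 v/v) and precipitated with acetonitrile.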

Rattus norvegicus [4] = test: (§3) Half life in rat at 5 mg/kg, po; type: ADME, organism-based; conditions: in vivo
In short: (§4)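 Rats (n = 3) were given a single 5 mg/kg oral dose in 0.5% HPMC. Blood was taken into EDTA tubes at 15 and 30 min and 1, 2, 4, 8 and 24 h. Plasma was obtained by centrifugation and proteins were precipitated with acetonitrile. Bioavailability was calculated against a 1 mg/kg iv dose.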

[5] = Oral bioavailability in rat at 5 mg/kg; type: ADME, organism-based; conditions: in vivo; in short: as §4
[6] = MRT (last) in rat at 5 mg/kg, po; type: ADME, organism-based; conditions: in vivo; in short: as §4
Rattus norvegicus [7] = test: (§5) Clearance in rat at 5 mg/kg, po; type: ADME, organism-based; conditions: in vivo; in short: as §4
[8] = Volume of distribution at steady state in rat at 1 mg/kg, iv; type: ADME, organism-based; conditions: in vivo, read-out: Vdss
In short: (§6)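 Rats (n = 3) were given a single 1 mg/kg iv dose in 20% hydroxypropyl-β-cyclodextrin. Blood was taken into EDTA tubes at 5, 15 and 30 min and 1, 2, 4, 8 and 24 h. Plasma was obtained by centrifugation and proteins were precipitated with acetonitrile before analysis.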

[9] = AUC (0 to infinity) in rat at 5 mg/kg, po; type: ADME, organism-based; set-up: dose 5 mg/kg, route oral, time infinity; conditions: in vivo; in short: as §2
[10] = AUC (0 to infinity) in rat at 1 mg/kg, iv; type: ADME, organism-based; set-up: dose 1 mg/kg, route intravenous, time infinity; conditions: in vivo
In short: (§7)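 Rats (n = 3) given a single 1 mg/kg iv dose in 20% HP-b-CD. Blood was drawn into EDTA tubes at 5, 15 and 30 min and at 1, 2, 4, 8 and 24 h. Plasma was separated by centrifugation, mixed with acetonitrile:H2O (1:1 v/v) and protein-precipitated with acetonitrile.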

[11] = Clearance in rat at 1 mg/kg, iv; type: ADME, organism-based; conditions: in vivo; in short: as §6
[12] = AUC (0 to time) in rat at 1 mg/kg, iv; type: ADME, organism-based; conditions: in vivo; in short: as §7
[13] = Volume of distribution in rat at 1 mg/kg, iv; type: ADME, organism-based; conditions: in vivo; in short: as §6
[14] = MRT (INF) in rat at 5 mg/kg, po; type: ADME, organism-based; conditions: in vivo; in short: as §4
[15] = MRT (last) in rat at 1 mg/kg, iv; type: ADME, organism-based; conditions: in vivo; in short: as §6
[16] = Tmax in rat at 1 mg/kg, iv; type: ADME, organism-based; conditions: in vivo; in short: as §6
[17] = MRT (INF) in rat at 1 mg/kg, iv; type: ADME, organism-based; conditions: in vivo; in short: as §6
[18] = Cmax in rat at 5 mg/kg, po; type: ADME, organism-based; set-up: dose 5 mg/kg, route oral; conditions: in vivo; in short: as §4
Rattus norvegicus [19] = test: Volume of distribution at steady state in rat at 5 mg/kg, po; type: ADME, organism-based; conditions: in vivo; in short: as §4
[20] = Cmax in rat at 1 mg/kg, iv; type: ADME, organism-based; set-up: dose 1 mg/kg, route intravenous; conditions: in vivo; in short: as §6
[21] = Tmax in rat at 5 mg/kg, po; type: ADME, organism-based; conditions: in vivo; in short: as §4
[22] = Half life in rat at 1 mg/kg, iv; type: ADME, organism-based; conditions: in vivo; in short: as §6
Rattus norvegicus [23] = test: Volume of distribution in rat at 5 mg/kg, po; type: ADME, organism-based; conditions: in vivo; in short: as §4
[24] = as §3; type: ADME, organism-based; conditions: in vivo; in short: as §4
[25] = as §5; type: ADME, organism-based; conditions: in vivo; in short: as §4
[26] = Homo sapiens, LNCaP, 72 h, read-out: IC50

CNC(=O)c1ccc(N2C(=S)N(c3ccc(C#N)c(C(F)(F)F)c3)C(=O)C23CCN(C)CC3)cc1F
IC50 (LNCaP; [26]): > 10000 nM

CNC(=O)c1ccc(N2C(=S)N(c3ccc(C#N)c(C(F)(F)F)c3)C(=O)C23CCOC3)cc1F (racemic)
Ki (Androgen receptor [1]): 33.8 nM | IC50 (LNCaP; [26]): 196 nM

CNC(=O)c1ccc(N2C(=S)N(c3cnc(C#N)c(C(F)(F)F)c3)C(=O)C23CCC3)cc1F [APALUTAMIDE]
IC50 (LNCaP; [26]): 174 nM

CNC(=O)c1ccc(N2C(=S)N(c3ccc(C#N)c(C(F)(F)F)c3)C(=O)C2(C)COC)cc1F (racemic)
Ki (Androgen receptor [1]): 68 nM | IC50 (LNCaP; [26]): 344 nM

CNC(=O)c1ccc(N2C(=S)N(c3ccc(C#N)c(C(F)(F)F)c3)C(=O)C2C)cc1F (racemic)
Ki (Androgen receptor [2]): 257 nM | IC50 (LNCaP; [26]): 944 nM

CNC(=O)c1ccc(N2C(=S)N(c3ccc(C#N)c(C(F)(F)F)c3)C(=O)[C@]2(C)COC)cc1F
Ki (Androgen receptor [1]): 798 nM | IC50 (LNCaP; [26]): 3170 nM

CNC(=O)c1ccc(N2C(=S)N(c3ccc(C#N)c(C(F)(F)F)c3)C(=O)C23CCOCC3)cc1F
Ki (Androgen receptor [1]): 126 nM | IC50 (LNCaP; [26]): 540 nM

CCOC(=O)CC1(C)C(=O)N(c2ccc(C#N)c(C(F)(F)F)c2)C(=S)N1c1ccc(C(=O)NC)c(F)c1 (racemic)
Ki (Androgen receptor [1]): 236 nM | IC50 (LNCaP; [26]): 1380 nM

N#Cc1ccc(N2C(=O)[C@]3(CCOC3)N(c3ccc(C(N)=O)c(F)c3)C2=S)cc1C(F)(F)F
AUC [3]: 1280 ng·h/mL | t1/2 (Rattus norvegicus [4]): 1.8 h | bioavailability [5]: 87% | Ki (Androgen receptor [1]): 14.1 nM | MRT last [6]: 3.1 h | CL (Rattus norvegicus [7]): 60 mL/min/kg | Vd [8]: 6.1 L/kg | AUC(0-inf) [9]: 1390 ng·h/mL | AUC(0-inf) [10]: 303 ng·h/mL | clearance [11]: 55 mL/min/kg | AUC [12]: 295 ng·h/mL | Vd [13]: 7 L/kg | MRT inf [14]: 3.7 h | MRT last [15]: 1.6 h | Tmax [16]: 4.98 min | MRT inf [17]: 1.8 h | Cmax [18]: 261 ng/mL | Vdss (Rattus norvegicus [19]): 22.3 L/kg | Cmax [20]: 185 ng/mL | Tmax [21]: 2 h | half-life [22]: 1.5 h | IC50 (LNCaP; [26]): 71.4 nM | Vd (Rattus norvegicus [23]): 9.4 L/kg

CNC(=O)c1ccc(N2C(=S)N(c3ccc(C#N)c(C(F)(F)F)c3)C(=O)[C@@]23CCOC3)cc1F
Ki (Androgen receptor [1]): 215 nM | IC50 (LNCaP; [26]): 2000 nM

N#Cc1ccc(N2C(=O)[C@]3(CCOC3)N(c3ccc(C(=O)O)c(F)c3)C2=S)cc1C(F)(F)F
AUC [3]: 716 ng·h/mL | half-life [24]: 4 h | bioavailability [5]: 29% | Ki (Androgen receptor [1]): Not Active | MRT last [6]: 3.5 h | CL/F [25]: 117 mL/min/kg | AUC(0-inf) [9]: 743 ng·h/mL | AUC(0-inf) [10]: 509 ng·h/mL | clearance [11]: 33.3 mL/min/kg | AUC [12]: 497 ng·h/mL | Vd [13]: 8 L/kg | MRT inf [14]: 4.2 h | MRT last [15]: 0.5 h | Tmax [16]: 4.98 min | MRT inf [17]: 0.8 h | Cmax [18]: 231 ng/mL | Cmax [20]: 1180 ng/mL | Tmax [21]: 0.42 h | half-life [22]: 3.3 h | IC50 (LNCaP; lncap): Not Active | Vd (Rattus norvegicus [23]): 38.4 L/kg

CNC(=O)c1ccc(N2C(=S)N(c3ccc(C#N)c(C(F)(F)F)c3)C(=O)[C@H]2C)cc1F
Ki (Androgen receptor [2]): 482 nM | IC50 (LNCaP; [26]): 1510 nM

CNC(=O)c1ccc(N2C(=S)N(c3ccc(C#N)c(C(F)(F)F)c3)C(=O)C23CN(C(c2ccccc2)c2ccccc2)C3)cc1F
Ki (Androgen receptor [1]): Not Active | IC50 (LNCaP; lncap): Not Active
